≈ marks a conversion by molar mass, not a printed value.
Tests used:
[1] = Drug level in plasma of healthy human at 500 mg, iv administered as 2-h infusion every 8 h after 4 hrs
[2] = AUC in epithelial lining fluid of healthy human at 500 mg, iv administered as 2-h infusion every 8 h; conditions: in vivo
[3] = system: Staphylococcus aureus; assay: Antibacterial activity against hospital-acquired methicillin-resistant Staphylococcus aureus clinical isolates; format: functional
Outline: (§1)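 MICs determined by CLSI dilution methodology for aerobically growing bacteria; the active drug, not the prodrug, was used for in vitro testing.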

[4] = Drug level in plasma of healthy human at 500 mg, iv administered as 2-h infusion every 8 h after 6 hrs
[5] = system: Homo sapiens; assay: Volume of distribution in central compartment of healthy human at 500 mg, iv administered as 2-h infusion every 8 h; conditions: in vivo
[6] = Clearance in healthy human at 500 mg, iv administered as 2-h infusion every 8 h; conditions: in vivo
[7] = Drug level in epithelial lining fluid of healthy human at 500 mg, iv administered as 2-h infusion every 8 h after 6 hrs; conditions: read-out: Drug uptake
[8] = Fraction unbound in mouse plasma; format: ADME, cell-free
[9] = Drug level in epithelial lining fluid of healthy human at 500 mg, iv administered as 2-h infusion every 8 h after 4 hrs; conditions: read-out: Drug uptake
[10] = Volume of distribution in epithelial lining fluid of healthy human at 500 mg, iv administered as 2-h infusion every 8 h; conditions: in vivo
[11] = Drug level in plasma of healthy human at 500 mg, iv administered as 2-h infusion every 8 h after 8 hrs
[12] = system: Staphylococcus aureus; assay: Antibacterial activity against community-acquired methicillin-resistant Staphylococcus aureus clinical isolates; format: functional
Outline: as §1

[13] = AUC in plasma of mouse; format: ADME, cell-free
Outline: (§2)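 Neutropenic (cyclophosphamide) female BALB/c mice were infected with S. aureus in 3% mucin by aspiration. At 6 h they received single sc doses of prodrug (1.0–25.0 mg/kg, in sterile water). Plasma was sampled at 0.25–4 h (6 mice per time point) and BAL at 0.25–4 h. Samples were citrate-stabilized and assayed by HPLC (LOQ 0.01 mg/liter), with urea correction for ELF. AUCs came from a 9,999-subject simulation.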

[14] = Drug level in epithelial lining fluid of healthy human at 500 mg, iv administered as 2-h infusion every 8 h after 8 hrs; conditions: read-out: Drug uptake
[15] = system: Staphylococcus aureus; assay: Antibacterial activity against methicillin-susceptible Staphylococcus aureus clinical isolates; format: functional
Outline: as §1

[16] = AUC in plasma of healthy human at 500 mg, iv administered as 2-h infusion every 8 h
[17] = Drug level in plasma of healthy human at 500 mg, iv administered as 2-h infusion every 8 h after 2.5 hrs
[18] = Drug level in epithelial lining fluid of healthy human at 500 mg, iv administered as 2-h infusion every 8 h after 2.5 hrs; conditions: read-out: Drug uptake
[19] = Plasma protein binding in mouse; format: ADME, cell-free; conditions: read-out: PPB (converted)
[20] = AUC in epithelial lining fluid of mouse; format: ADME, tissue-based
Outline: as §2

Nc1nc(/C(=N/O)C(=O)N[C@@H]2C(=O)N3C(C(=O)O)=C(/C=C4\CCN([C@@H]5CCNC5)C4=O)CS[C@H]23)ns1 [CEFTOBIPROLE]
concentration at 4 h [1]: 12800 ng/mL
AUC [2]: 25200 ng·h/mL
MIC [3]: 0.5 µg/mL (≈ 0.935 µM)
concentration at 6 h [4]: 6910 ng/mL
Vd [5]: 2.849 L
CL/F [6]: 86 mL/min
concentration at 6 h [7]: 4580 ng/mL
fraction unbound [8]: 0.81
concentration at 4 h [9]: 2000 ng/mL
Vd [10]: 39.1 L
concentration at 8 h [11]: 3650 ng/mL
MIC [12]: 1 µg/mL (≈ 1.87 µM)
AUC [13]: 68800 ng·h/mL
concentration at 8 h [14]: 1510 ng/mL
MIC [15]: 0.25 µg/mL (≈ 0.468 µM)
AUC [16]: 98700 ng·h/mL
concentration at 2.5 h [17]: 17700 ng/mL
concentration at 2.5 h [18]: 2550 ng/mL
fraction unbound [19]: 0.81
AUC [20]: 46000 ng·h/mL
